Test results as given in ChEMBL document CHEMBL1165950, “Design and synthesis of new potent anticancer pyrazoles with high FLT3 kinase inhibitory selectivity” (Bioorg Med Chem, 2010).

How the values were obtained:
Assay type in all cases: functional
NCI/ADR-RES [1] = experiment: Cytotoxicity against human NCI/ADR-RES cells assessed as cell growth at 0.01 uM after 48 hrs by sulforhodamine B assay; conditions: read-out: Activity
TK-10 = experiment: Cytotoxicity against human TK10 cells assessed as cell growth at 0.01 uM after 48 hrs by sulforhodamine B assay; conditions: TK-10, 48 h, read-out: Activity
UACC-62 = experiment: Cytotoxicity against human UACC62 cells assessed as cell growth at 0.01 uM after 48 hrs by sulforhodamine B assay; conditions: UACC-62, 48 h, read-out: Activity
[2] = Growth inhibition of human […] cells after 48 hrs by sulforhodamine B assay; conditions: for CC50: read-out: LC50 (the source's name)
Method in brief: (§1)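 NCI 60-cell screen, five-dose mode. Cells grown in RPMI 1640 with 5% FBS and 2 mM L-glutamine and plated at 5000-40,000 cells/well according to doubling time. After 24 h preincubation, a Tz plate was TCA-fixed. Five concentrations (10-fold or 1/2 log dilutions) were applied for 48 h at 37 °C. SRB staining read at 515 nm. IC50 taken from [(Ti-Tz)/(C-Tz)]×100 = 50.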

NCI/ADR-RES [3] = experiment: Growth inhibition of human NCI/ADR-RES cells after 48 hrs by sulforhodamine B assay; conditions: for CC50: read-out: LC50 (the source's name); method in brief: as §1
HL-60(TB) = experiment: Cytotoxicity against human HL-60(TB) cells assessed as cell growth at 10 uM after 48 hrs by sulforhodamine B assay; conditions: HL-60, 48 h, read-out: Activity
Method in brief: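 NCI 60-cell panel. Cells are grown in RPMI 1640 with 5% FBS and 2 mM L-glutamine, seeded at 5000–40,000 cells/well according to doubling time, and preincubated 24 h. Time-zero plates are TCA-fixed. Compound from DMSO stock is given at five 10-fold or 1/2-log concentrations for 48 h at 37 °C, 5% CO2. Suspension cells are fixed with 80% TCA (final 16%) and SRB-stained, with absorbance at 515 nm. Percent growth is derived from Tz, control and test readings.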

OVCAR-8 = experiment: Cytotoxicity against human OVCAR8 cells assessed as cell growth at 0.01 uM after 48 hrs by sulforhodamine B assay; conditions: OVCAR-8, 48 h, read-out: Activity
SK-MEL-2 = experiment: Cytotoxicity against human SK-MEL-2 cells assessed as cell growth at 100 nM after 48 hrs by sulforhodamine B assay; conditions: SK-MEL-2, 48 h, read-out: Activity
HCT-15 = experiment: Cytotoxicity against human HCT15 cells assessed as cell growth at 100 nM after 48 hrs by sulforhodamine B assay; conditions: HCT-15, 48 h, read-out: Activity
CAKI-1 [4] = experiment: Cytotoxicity against human Caki1 cells assessed as cell growth at 0.001 uM after 48 hrs by sulforhodamine B assay; conditions: CAKI-1, 48 h, read-out: Activity
CAKI-1 [5] = experiment: Growth inhibition of human Caki1 cells after 48 hrs by sulforhodamine B assay; conditions: CAKI-1, 48 h; for CC50: read-out: LC50 (the source's name)
Method in brief: (§2)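 NCI five-dose SRB assay in RPMI 1640 with 5% FBS and 2 mM L-glutamine. Cells were preincubated 24 h, then exposed 48 h at 37 °C to five concentrations (10-fold or half-log serial dilutions from DMSO stocks). TCA fixation, SRB staining, and absorbance at 515 nm followed. IC50 was taken where [(Ti−Tz)/(C−Tz)]×100 = 50, with Tz as time-zero cell density.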

CCRF-CEM [6] = experiment: Cytotoxicity against human CCRF-CEM cells assessed as cell growth at 100 nM after 48 hrs by sulforhodamine B assay; conditions: read-out: Activity
Method in brief: (§3)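 NCI-60 five-dose screen. Cells were grown in RPMI 1640 with 5% FBS and 2 mM L-glutamine, plated at 5000–40,000 cells/well and preincubated for 24 h. Time-zero plates were TCA-fixed. DMSO-solubilized drug was added at five concentrations (10-fold or ½-log serial dilutions) for 48 h at 37 °C, 5% CO2. Cells were TCA-fixed, stained with 0.4% SRB and read at 515 nm. Percent growth used time-zero, control and test absorbances.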

K562 = experiment: Cytotoxicity against human K562 cells assessed as cell growth at 10 uM; conditions: read-out: Activity
Method in brief: (§4)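 Single-dose NCI-60 screen at 10 µM. Cells were grown in RPMI 1640 with 5% FBS and 2 mM L-glutamine, then treated for 48 h at 37 °C. Protein was measured by SRB staining with absorbance at 515 nm. Percentage growth was recorded, and inhibition percentage was calculated as 100 minus growth percentage.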

ACHN = experiment: Cytotoxicity against human ACHN cells assessed as cell growth at 10 uM after 48 hrs by sulforhodamine B assay; conditions: read-out: Activity; method in brief: as §3
786-0 = experiment: Cytotoxicity against human 786-0 cells assessed as cell growth at 100 nM after 48 hrs by sulforhodamine B assay; conditions: 786-0, 48 h, read-out: Activity; method in brief: as §3
A498 [7] = experiment: Cytotoxicity against human A498 cells assessed as cell growth at 10 uM after 48 hrs by sulforhodamine B assay; conditions: A498, 48 h, read-out: Activity; method in brief: as §3
HOP-92 = experiment: Cytotoxicity against human HOP92 cells assessed as cell growth at 0.01 uM after 48 hrs by sulforhodamine B assay; conditions: HOP-92, 48 h, read-out: Activity
CAKI-1 [8] = experiment: Cytotoxicity against human Caki1 cells assessed as cell growth at 10 uM after 48 hrs by sulforhodamine B assay; conditions: CAKI-1, 48 h, read-out: Activity
SN12C = experiment: Growth inhibition of human SN12C cells after 48 hrs by sulforhodamine B assay; method in brief: as §1
HOP-62 = experiment: Cytotoxicity against human HOP62 cells assessed as cell growth at 10 uM; conditions: read-out: Activity; method in brief: as §4
NCI-H522 = experiment: Cytotoxicity against human NCI-H522 cells assessed as cell growth at 0.01 uM after 48 hrs by sulforhodamine B assay; conditions: NCI-H522, 48 h, read-out: Activity
SK-MEL-5 [9] = experiment: Cytotoxicity against human SK-MEL-5 cells assessed as cell growth at 10 uM; conditions: read-out: Activity
Method in brief: (§5)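 NCI-60 screen: cells grown in RPMI 1640 with 5% FBS and 2 mM L-glutamine, plated at 5000–40,000 cells/well according to doubling time, and preincubated 24 h at 37 °C, 5% CO2. The single 10 µM dose (DMSO stock) was added, then incubated 48 h. Cells were TCA-fixed and stained with 0.4% SRB, read at 515 nm, and growth % calculated against time-zero and control plates.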

SK-MEL-5 [10] = experiment: Cytotoxicity against human SK-MEL-5 cells assessed as cell growth at 0.001 uM after 48 hrs by sulforhodamine B assay; conditions: SK-MEL-5, 48 h, read-out: Activity
A498 [11] = experiment: Cytotoxicity against human A498 cells assessed as cell growth at 10 uM; conditions: read-out: Activity; method in brief: as §4
NCI-H23 = experiment: Cytotoxicity against human NCI-H23 cells assessed as cell growth at 10 uM; conditions: read-out: Activity; method in brief: as §5
CCRF-CEM [12] = experiment: Growth inhibition of human CCRF-CEM cells after 48 hrs by sulforhodamine B assay; method in brief: as §2

Row | Compound | growth at 0.01 µM (NCI/ADR-RES [1]) [%] | growth at 0.01 µM (TK-10) [%] | growth at 0.01 µM (UACC-62) [%] | GI50 [2] [µM] | TGI [2] [µM] | CC50 [2] [µM] | GI50 (NCI/ADR-RES [3]) [µM] | TGI (NCI/ADR-RES [3]) [µM] | CC50 (NCI/ADR-RES [3]) [µM] | growth at 10 µM (HL-60(TB)) [%] | growth at 0.01 µM (OVCAR-8) [%] | growth at 0.1 µM (SK-MEL-2) [%] | growth at 0.1 µM (HCT-15) [%] | growth at 0.001 µM (CAKI-1 [4]) [%] | GI50 (CAKI-1 [5]) [µM] | TGI (CAKI-1 [5]) [µM] | CC50 (CAKI-1 [5]) [µM] | growth at 0.1 µM (CCRF-CEM [6]) [%] | growth at 10 µM (K562) [%] | growth at 10 µM (ACHN) [%] | further results
1 | COc1cc(C)cc(-c2nn(CC#N)cc2-c2ccc(-c3cccc(C(C)=O)c3)nc2)c1 | 91 | 100 | 90 | 3.3 | 18.6 | > 100 | 1.31 | 6.06 | > 100 | -8 | 88 | 88 | 69 | 101 | 1.91 | 10.5 | > 100 | 77 | 16.4 | 4 | growth at 0.1 µM (786-0): 92%; growth at 10 µM (A498 [7]): -55%; growth at 0.01 µM (HOP-92): 80%; growth at 10 µM (CAKI-1 [8]): -18%; GI50 (SN12C): 6.08 µM; LC50 (SN12C): > 100 µM; TGI (SN12C): > 100 µM; growth at 10 µM (HOP-62): 32.1%; growth at 0.01 µM (NCI-H522): 82%; growth at 10 µM (SK-MEL-5 [9]): 4.86%; growth at 0.001 µM (SK-MEL-5 [10]): 95%; growth at 10 µM (A498 [11]): 19.7%; growth at 10 µM (NCI-H23): 25.1%; GI50 (CCRF-CEM [12]): 2.61 µM; LC50 (CCRF-CEM [12]): > 100 µM; TGI (CCRF-CEM [12]): > 100 µM
2 | Cc1cc(O)cc(-c2nn(CC#N)cc2-c2ccnc(-c3ccc(Oc4ccccc4)cc3)c2)c1 | 96 | 99 | 84 | 2.25 | 6.52 | > 100 | 2.06 | 4.56 | 15.8 | -10 | 91 | 101 | 91 | 101 | 1.8 | 5.78 | 41 | 86 | 15 | -91 | growth at 0.1 µM (786-0): 91%; growth at 10 µM (A498 [7]): -92%; growth at 0.01 µM (HOP-92): 59%; growth at 10 µM (CAKI-1 [8]): -67%; GI50 (SN12C): 1.8 µM; LC50 (SN12C): 9.01 µM; TGI (SN12C): 4.02 µM; growth at 10 µM (HOP-62): 99.3%; growth at 0.01 µM (NCI-H522): 72%; growth at 10 µM (SK-MEL-5 [9]): 64.3%; growth at 0.001 µM (SK-MEL-5 [10]): 93%; growth at 10 µM (A498 [11]): 93.9%; growth at 10 µM (NCI-H23): 42.6%; GI50 (CCRF-CEM [12]): 2.85 µM; LC50 (CCRF-CEM [12]): > 100 µM; TGI (CCRF-CEM [12]): > 100 µM
